Experimental data: ChEMBL document CHEMBL1143775, “Convenient one pot synthesis of some novel derivatives of thiazolo[2,3-b]dihydropyrimidinone possessing 4-methylthiophenyl moiety and evaluation of their antibacterial and antifungal activities” (2007)
In brackets after ≈: the same amount, converted by molar mass.

Experiments:
Type in all cases: functional
Escherichia coli [1] = assay: Antibacterial activity against Escherichia coli ATCC 25922
Summary of the method: (§1)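 Compound-loaded discs were placed on nutrient agar inoculated separately with fresh bacterial strains. Plates were incubated at 37 °C for 24 h with separate solvent and growth controls. Zone of inhibition and MIC were measured. Ciprofloxacin was the reference drug.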

Staphylococcus aureus [2] = assay: Antibacterial activity against Staphylococcus aureus ATCC 25923; summary of the method: as §1
Aspergillus fumigatus [3] = assay: Antifungal activity against Aspergillus fumigatus NCIM 902 at 10 ug/ml; conditions: read-out: IZ
Summary of the method: (§2)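 Serial dilution method on Sabouraud agar (peptone, D-glucose, agar; pH 5.7) seeded with a saline spore suspension made from a loopful of each strain. Plates were dried for 1 h at incubator temperature. Test solutions in DMSO went into punched wells, with a DMSO control. Incubation was at 37 °C for 3–4 days. Zone of inhibition and MIC were read against ciclopiroxolamine as standard.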

Escherichia coli [4] = assay: Antibacterial activity against Escherichia coli ATCC 25922 at 10 ug/ml; conditions: read-out: IZ; summary of the method: as §1
Klebsiella pneumoniae [5] = assay: Antibacterial activity against Klebsiella pneumoniae at 10 ug/ml; conditions: read-out: IZ; summary of the method: as §1
Aspergillus flavus [6] = assay: Antifungal activity against Aspergillus flavus NCIM 524 by dilution method; summary of the method: as §2
Talaromyces marneffei [7] = assay: Antifungal activity against Penicillium marneffei at 10 ug/ml; conditions: read-out: IZ; summary of the method: as §2
Aspergillus fumigatus [8] = assay: Antifungal activity against Aspergillus fumigatus NCIM 902 by dilution method; summary of the method: as §2
Pseudomonas aeruginosa [9] = assay: Antibacterial activity against Pseudomonas aeruginosa ATCC 27853 at 10 ug/ml; conditions: read-out: IZ; summary of the method: as §1
Klebsiella pneumoniae [10] = assay: Antibacterial activity against Klebsiella pneumoniae; summary of the method: as §1
Aspergillus flavus [11] = assay: Antifungal activity against Aspergillus flavus NCIM 524 at 10 ug/ml; conditions: read-out: IZ; summary of the method: as §2
Staphylococcus aureus [12] = assay: Antibacterial activity against Staphylococcus aureus ATCC 25923 at 10 ug/ml by disk diffusion method; conditions: read-out: IZ; summary of the method: as §1
Candida albicans [13] = assay: Antifungal activity against Candida albicans NCIM 3100 by dilution method; summary of the method: as §2
Pseudomonas aeruginosa [14] = assay: Antibacterial activity against Pseudomonas aeruginosa ATCC 27853; summary of the method: as §1
Talaromyces marneffei [15] = assay: Antifungal activity against Penicillium marneffei by dilution method; summary of the method: as §2
Candida albicans [16] = assay: Antifungal activity against Candida albicans NCIM 3100 at 10 ug/ml; conditions: read-out: IZ; summary of the method: as §2

Row | SMILES | MIC (Escherichia coli [1]) | MIC (Staphylococcus aureus [2]) | zone of inhibition at 10 µg/mL (Aspergillus fumigatus [3]) | zone of inhibition at 10 µg/mL (Escherichia coli [4]) | zone of inhibition at 10 µg/mL (Klebsiella pneumoniae [5]) | MIC (Aspergillus flavus [6]) | zone of inhibition at 10 µg/mL (Talaromyces marneffei [7]) | MIC (Aspergillus fumigatus [8]) | zone of inhibition at 10 µg/mL (Pseudomonas aeruginosa [9]) | MIC (Klebsiella pneumoniae [10]) | zone of inhibition at 10 µg/mL (Aspergillus flavus [11]) | zone of inhibition at 10 µg/mL (Staphylococcus aureus [12]) | MIC (Candida albicans [13]) | MIC (Pseudomonas aeruginosa [14]) | MIC (Talaromyces marneffei [15]) | zone of inhibition at 10 µg/mL (Candida albicans [16])
1 | CCOC(=O)C1=C(C)N=c2s/c(=C\c3ccc(Cl)cc3Cl)c(=O)n2C1c1ccc(SC)cc1 (centres undefined) | 25 µg/mL (≈ 48.1 µM) | 12.5 µg/mL (≈ 24.1 µM) | 11 mm | 11 mm | 10 mm | 25 µg/mL (≈ 48.1 µM) | 10 mm | 12.5 µg/mL (≈ 24.1 µM) | 13 mm | 12.5 µg/mL (≈ 24.1 µM) | 10 mm | 18 mm | 12.5 µg/mL (≈ 24.1 µM) | 12.5 µg/mL (≈ 24.1 µM) | 12.5 µg/mL (≈ 24.1 µM) | 12 mm
2 | CCOC(=O)C1=C(C)N=c2s/c(=C\c3ccc(O)c(OC)c3)c(=O)n2C1c1ccc(SC)cc1 (centres undefined) | 12.5 µg/mL (≈ 25.2 µM) | 12.5 µg/mL (≈ 25.2 µM) | 21 mm | 18 mm | 18 mm | 25 µg/mL (≈ 50.3 µM) | 19 mm | 6 µg/mL (≈ 12.1 µM) | 23 mm | 12.5 µg/mL (≈ 25.2 µM) | 11 mm | 20 mm | 12.5 µg/mL (≈ 25.2 µM) | 6 µg/mL (≈ 12.1 µM) | 6 µg/mL (≈ 12.1 µM) | 10 mm
3 | CCOC(=O)C1=C(C)N=c2s/c(=C\c3ccc(-c4ccc(Cl)cc4Cl)o3)c(=O)n2C1c1ccc(SC)cc1 (centres undefined) | 25 µg/mL (≈ 42.7 µM) | 12.5 µg/mL (≈ 21.3 µM) | 10 mm | 11 mm | 20 mm | 12.5 µg/mL (≈ 21.3 µM) | 18 mm | 12.5 µg/mL (≈ 21.3 µM) | 23 mm | 6 µg/mL (≈ 10.2 µM) | 18 mm | 19 mm | 6 µg/mL (≈ 10.2 µM) | 6 µg/mL (≈ 10.2 µM) | 6 µg/mL (≈ 10.2 µM) | 20 mm
4 | CCOC(=O)C1=C(C)N=c2s/c(=C\c3ccc(-c4ccc(Br)cc4)o3)c(=O)n2C1c1ccc(SC)cc1 (centres undefined) | 12.5 µg/mL (≈ 21 µM) | 12.5 µg/mL (≈ 21 µM) | 12 mm | 18 mm | 20 mm | 12.5 µg/mL (≈ 21 µM) | 20 mm | 12.5 µg/mL (≈ 21 µM) | 23 mm | 6 µg/mL (≈ 10.1 µM) | 18 mm | 18 mm | 6 µg/mL (≈ 10.1 µM) | 6 µg/mL (≈ 10.1 µM) | 6 µg/mL (≈ 10.1 µM) | 19 mm
5 | CCOC(=O)C1=C(C)N=c2s/c(=C\c3ccc(SC)cc3)c(=O)n2C1c1ccc(SC)cc1 (centres undefined) | 25 µg/mL (≈ 50.3 µM) | 25 µg/mL (≈ 50.3 µM) | 12 mm | 12 mm | 12 mm | 25 µg/mL (≈ 50.3 µM) | 12 mm | 12.5 µg/mL (≈ 25.2 µM) | 13 mm | 12.5 µg/mL (≈ 25.2 µM) | 10 mm | 10 mm | 12.5 µg/mL (≈ 25.2 µM) | 12.5 µg/mL (≈ 25.2 µM) | 12.5 µg/mL (≈ 25.2 µM) | 10 mm
6 | CCOC(=O)C1=C(C)N=c2s/c(=C\c3ccc(Cl)cc3)c(=O)n2C1c1ccc(SC)cc1 (centres undefined) | 25 µg/mL (≈ 51.5 µM) | 25 µg/mL (≈ 51.5 µM) | 11 mm | 10 mm | 10 mm | 25 µg/mL (≈ 51.5 µM) | 10 mm | 12.5 µg/mL (≈ 25.8 µM) | 12 mm | 12.5 µg/mL (≈ 25.8 µM) | 12 mm | 10 mm | 12.5 µg/mL (≈ 25.8 µM) | 12.5 µg/mL (≈ 25.8 µM) | 12.5 µg/mL (≈ 25.8 µM) | 11 mm
7 | O=C(O)c1cn(C2CC2)c2cc(N3CCNCC3)c(F)cc2c1=O [CIPROFLOXACIN] | 12.5 µg/mL (≈ 37.7 µM) | 12.5 µg/mL (≈ 37.7 µM) |  | 18 mm | 20 mm |  |  |  | 25 mm | 6 µg/mL (≈ 18.1 µM) |  | 19 mm |  | 6 µg/mL (≈ 18.1 µM) |  | 
